Assay [1] has as its system HCT-8. The assay is described as follows: Selectivity index, ratio of IC50 for human HCT8 cells under normoxic condition to IC50 for human HCT8 cells under hypoxic condition. Type of assay: functional.
Assay [2] is described as follows: Cytotoxicity against human HCT8 cells under normoxic condition after 2 days by crystal violet method. The settings on record: HCT-8, 2 d.
A short description of assay [3]: Cytotoxicity against human HCT8 cells under hypoxic condition […] by crystal violet method. It is filed as functional, cell-based. The settings on record: HCT-8. The method, boiled down: (§1)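 HCT-8 or PANC-1 cells seeded at 2 × 10^4 per well in duplicate plates and preincubated 24 h to adhere. Serially diluted samples added, then cultures held 2 d either normoxic (5% CO2) or hypoxic (1% O2, modular chamber with oxygen indicator). Viability read by crystal violet staining under normoxic conditions.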

The nature of assay [4]: Cytotoxicity against human PANC1 cells under hypoxic condition […] by crystal violet method. It is filed as functional, cell-based. To be noted: PANC-1. The method, boiled down:
as §1

Assay [5] is described as follows: Cytotoxicity against human PANC1 cells under normoxic condition after 2 days by crystal violet method. The settings on record: PANC-1, 2 d.
In assay [6] the test system is PANC-1. The assay is described as follows: Selectivity index, ratio of IC50 for human PANC1 cells under normoxic condition to IC50 for human PANC1 cells under hypoxic condition. It is filed as functional.

A value given as a limit tells only on which side of the number the result lay.

By IC50 is commonly meant the concentration at which inhibition is half-maximal. Read a high IC50 as a need for much substance. `CC(C)CCCCCCCCCCC[C@@H](C)[C@H](O)[C@H](C)C(=O)NC(C)CCC(=O)N(C)CC(=O)N[C@@H](C(=O)O)[C@@H](O)C(N)=O` (stereo not given in full): in assay [1], the “Ratio IC50” value was 0.54. Moreover, the half-maximal inhibitory concentration (IC50) was 33.9 µM in assay [2], 63.4 µM in assay [3], above 80 µM in assay [4] and 27.4 µM in assay [5].
On to `C=C1/C=C/C(=O)N(C)CC(=O)NC(C(O)C(N)=O)C(=O)OC(C(C)CCCCCCCCCCCCC(C)C)C(C)C(=O)N1` (stereo not given), for which the entries for the “Ratio IC50” value in assay [6] and in assay [1] were 4.3 and 10, respectively. The 50% inhibitory concentration (IC50) in assay [2] worked out at 2.1 µM; in assay [3], 0.21 µM; in assay [4], 0.71 µM; in assay [5], 3.1 µM.
With `C=C1/C=C/C(=O)N(C)CC(=O)N[C@H]([C@@H](O)C(N)=O)C(=O)O[C@@H]([C@H](C)CCCCCCCCCCCCCC(C)C)[C@H](C)C(=O)N1`, the “Ratio IC50” value in assay [6] is given as 3.8; in assay [1] it was 5.2. Besides, the concentration for half-maximal inhibition (IC50) turned out to be 9.4 µM in assay [2], 1.8 µM in assay [3], 4.7 µM in assay [4] and 17.9 µM in assay [5].
In the case of `CC(C)CCCCCCCCCCC[C@@H](C)[C@@H]1OC(=O)[C@@H]([C@@H](O)C(N)=O)NC(=O)CN(C)C(=O)CCC(C)NC(=O)[C@H]1C` (stereo not given in full), the “Ratio IC50” value in assay [6] was found to be 0.26; in assay [1] it was 4.3. The IC50 in assay [2] came out at 27.7 µM; in assay [3] it was 6.5 µM; in assay [4], 75.4 µM; in assay [5], 19.3 µM.
For the compound `COc1cccc2c1C(=O)c1c(O)c3c(c(O)c1C2=O)C[C@@](O)(C(=O)CO)C[C@@H]3O[C@H]1C[C@H](N)[C@H](O)[C@H](C)O1` [DOXORUBICIN], the entries for the “Ratio IC50” value in assay [6] and in assay [1] were 0.21 and 0.12, respectively. For the same compound, the half-maximal inhibitory concentration (IC50) is 2.4 µM in assay [2], 19.6 µM in assay [3], 5.4 µM in assay [4] and 1.1 µM in assay [5].
In the case of `C=C1/C=C/C(=O)N(C)CC(=O)N[C@H]([C@@H](O)C(N)=O)C(=O)O[C@@H]([C@H](C)CCCCCCCCCCCC(C)C)[C@H](C)C(=O)N1`, the entries for the “Ratio IC50” value in assay [6] and in assay [1] were 6.3 and 12.8, respectively. Also, the IC50 in assay [2] is 3.9 µM; in assay [3], 0.3 µM; in assay [4], 0.37 µM; in assay [5], 2.3 µM.

For the origin of these results see ChEMBL document CHEMBL3351538, “Complete stereochemistry and preliminary structure-activity relationship of rakicidin A, a hypoxia-selective cytotoxin from Micromonospora sp” (J Nat Prod, 2014).
